In the library only some 2.8% were active in any assay of this set; here they are far more common.
NPY-Y1 PAM-ag: human NPY-Y1 potentiation or agonism, primary screen; P25929; NPY-Y1 expressing cells, potentiator/agonist activation; activation, % at 3.6 µM; 220,000 compounds, 0.37% hits; in the data active = activation above about 33%, passing the limit was not always enough;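 also: cells stimulated with NPY at EC10 then isoproterenol at EC100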
PGE2 EP2 inh: blocks the human prostaglandin E2 receptor EP2. P43116. C6 glioma cells expressing human EP2, cAMP TR-FRET; cells stimulated with saturating PGE2. inhibition, % at 25 µM. 260,000 compounds, 0.52% hits. AID 1422;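 active = percent inhibition above 40 after rounding to a whole number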;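 also: rat C6 glioma host cells with rolipram phosphodiesterase inhibitor present; the protocol text gives 20 µM as final concentration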
Target sequence (P43116 whole entry, looked up): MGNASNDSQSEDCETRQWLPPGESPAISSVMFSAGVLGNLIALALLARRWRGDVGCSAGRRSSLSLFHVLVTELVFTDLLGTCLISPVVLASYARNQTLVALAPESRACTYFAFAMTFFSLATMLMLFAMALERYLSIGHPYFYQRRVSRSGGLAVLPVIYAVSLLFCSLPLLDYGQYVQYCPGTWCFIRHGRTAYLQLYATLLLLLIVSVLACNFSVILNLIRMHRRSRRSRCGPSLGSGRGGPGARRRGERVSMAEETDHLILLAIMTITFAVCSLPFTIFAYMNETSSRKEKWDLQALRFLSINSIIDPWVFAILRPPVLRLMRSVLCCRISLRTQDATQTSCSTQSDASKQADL
EP2 mod: modulators of human EP2 prostaglandin E2 receptor | P43116 | EP2-expressing cells, cAMP HTRF FRET, PGE2 co-stimulation | induction, % at 25 µM | 260,000 compounds, 0.83% hits | AID 940;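 active = compounds whose cAMP rise, as percent of the full-agonist control response, exceeds 60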;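 also: rat C6 glioma line stably carrying human EP2 under a CMV promoter; the protocol text gives 20 µM as final concentration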
NPY-Y2 antag: antagonists of human neuropeptide Y receptor Y2. 140,000 compounds, 0.99% hits. inhibition, % at 2.7 µM. NPY-Y2 expressing cells, antagonist mode. P49146; in the data active = inhibition above about 17%
Target sequence (P49146 whole entry, looked up): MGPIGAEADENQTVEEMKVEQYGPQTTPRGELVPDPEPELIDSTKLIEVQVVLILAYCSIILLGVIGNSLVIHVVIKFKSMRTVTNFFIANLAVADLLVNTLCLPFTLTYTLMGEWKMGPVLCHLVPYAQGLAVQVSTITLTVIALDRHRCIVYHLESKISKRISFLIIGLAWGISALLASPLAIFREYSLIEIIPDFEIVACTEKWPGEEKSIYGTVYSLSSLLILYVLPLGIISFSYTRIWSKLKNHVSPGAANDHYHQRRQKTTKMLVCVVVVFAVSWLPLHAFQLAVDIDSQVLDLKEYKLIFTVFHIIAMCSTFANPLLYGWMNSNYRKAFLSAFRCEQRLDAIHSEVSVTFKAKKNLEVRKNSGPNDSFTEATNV
NPY2 pot ag: potentiators or agonists of human neuropeptide Y receptor Y2; AID 1359; activation, % at 3.6 µM; P49146; 220,000 compounds, 0.45% hits; cells expressing NPY-Y2, potentiator/agonist read-out; in the data active = activation above about 27%;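 also: cells stimulated with NPY near EC25 plus isoproterenol at EC100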
NPY-Y1 antag: NPY-Y1 (human) receptor antagonism; inhibition, % at 3.6 µM; AID 1040; 200,000 compounds, 1% hits; HEK293-CNG Y1 cells, membrane potential fluorescence; NPY at EC95, then isoproterenol; P25929;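 active = inhibition above the campaign mean inhibition of all tested compounds plus 3 SD, cut at about 20% in these data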
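System: HEK293 cells with Y1 receptor plus CNG channel / Probe or stimulus: NPY 25 nM then isoproterenol 1 µM plus Ro 20-1724 25 µM / Compound: one concentration, 3.6 µM, in 0.4% DMSO / Schedule: compound incubation 1 h at room temperature, readout 45 min post-stimulation / Measured by: membrane potential fluorescence / Read-out: % inhibition of NPY effect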
NPY-Y2 confirm: human NPY-Y2 potentiation or agonism, confirmation; shares compounds with NPY2 pot ag; cell-based NPY-Y2 potentiator/agonist assay; activation, % at 3.6 µM; 450 compounds, 20% hits; AID 1539; in the data active = activation above about 33%
NPY-Y1 counter: counter-screen for NPY-Y2 potentiators or agonists: NPY-Y1 potentiators or agonists | shares compounds with NPY2 pot ag | Y1 HEK293-CNG cells, membrane potential fluorescence | activation, % at 3.6 µM | 450 compounds, 20% hits | AID 1651; in the data active = activation above about 45%;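 also: cells stimulated with submaximal NPY then isoproterenol with phosphodiesterase inhibitor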
NPY-Y1 agonist 2: human NPY-Y1 agonism as NPY-Y2 potentiator counter-screen; activation, % at 3.6 µM; 450 compounds, 37% hits; AID 1702; HEK293 Y1-CNGC, membrane potential fluorescence; shares compounds with NPY2 pot ag;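 active = activation above the mean of DMSO-only control wells plus 3 SD, cut at about 18% in these data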;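 also: cells stimulated with 1 µM isoproterenol plus the PDE inhibitor Ro 20-1724; Y1 agonists lower the membrane potential dye signal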
CNGC inh: blocks CNG channel activity, counter-screen for NPY-Y2 potentiators. HEK293-CNG parental, isoproterenol cAMP, membrane potential fluorescence. shares compounds with NPY2 pot ag. inhibition, % at 3.6 µM. AID 1703. 450 compounds, 32% hits;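 active = inhibition above the control-well mean plus 3 SD of those wells, cut at about 22% in these data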
NPY-Y2 ag 2: NPY-Y2 agonism, counter-screen for Y2 potentiators. shares compounds with NPY2 pot ag. HEK293 Y2/CNGC cells, membrane potential fluorescence, agonist mode. activation, % at 3.6 µM. 450 compounds, 56% hits;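 active = activation above the mean of solvent-only control wells plus 3 SD, cut at about 10% in these data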;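 also: cells stimulated by isoproterenol with no NPY added so direct agonism is tested; agonism lowers probe fluorescence through less cAMP and CNG channel opening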
A number is an active result; . = inactive; / = no result given.

SMILES | NPY-Y1 PAM-ag | PGE2 EP2 inh | EP2 mod | NPY-Y2 antag | NPY2 pot ag | NPY-Y1 antag | NPY-Y2 confirm | NPY-Y1 counter | NPY-Y1 agonist 2 | CNGC inh | NPY-Y2 ag 2
COc1ccc(NS(=O)(=O)c2cnc[nH]2)cc1 | . | . | . | / | 30 | . | . | . | . | . | .
COCCn1c(-c2ccc(Br)cc2)csc1=Nc1cccnc1 | . | . | . | / | . | . | / | / | / | / | /
Cc1ccccc1Nc1c(-c2ccc(N3CCOCC3)cc2)nc2cnccn12 | . | . | . | / | 39 | / | 68 | 76 | 52 | 48 | 68
Cn1cnc2c(N/N=C/c3cccs3)ncnc21 | . | . | . | / | 64 | / | . | . | . | . | .
C=CCn1c2cc(C)sc2c2cnn(CCC(N)=O)c(=O)c21 | / | / | . | / | / | / | / | / | / | / | /
COc1ccc(NC(=S)N(CCCO)Cc2cc3cc(C)c(C)cc3[nH]c2=O)cc1 | / | . | . | / | / | / | / | / | / | / | /
CCOc1ccccc1NC(=O)CN1CCC(C(=O)c2cccc(F)c2)CC1 | / | . | . | / | / | / | / | / | / | / | /
S=C1NCN(CCc2ccccc2)CN1 | . | . | . | / | 73 | / | . | . | . | . | .
COc1ccccc1NS(=O)(=O)c1cccc(NC(=O)Nc2ccc(Cl)cc2)c1 | . | . | . | / | 31 | . | . | . | 30 | 32 | 31
OCCN(CCO)c1ccc(C(c2ccccc2Cl)c2ccc(N(CCO)CCO)cc2Cl)c(Cl)c1 | . | . | . | . | 34 | . | 35 | 47 | 31 | 37 | 39
O=C(O)C1(P(=O)(c2ccc(Cl)cc2)c2ccc(Cl)cc2)CC1 | . | . | . | / | . | . | / | / | / | / | /
CCOc1ccc(Cl)cc1S(=O)(=O)N1CCN(c2ccc(C)c(C)c2)CC1 | . | . | . | . | . | . | / | / | / | / | /
CC(=O)/C(=N/Nc1ccc(Br)cc1)N1CCCc2ccccc21 | . | . | . | / | . | / | / | / | / | / | /
Cc1c(Cl)ccc(S(=O)(=O)Nc2ccncc2)c1Cl | / | . | . | / | / | / | / | / | / | / | /
O=S(=O)(O)c1cccc(N=Nc2c(O)ccc3ccccc23)c1 | . | . | . | / | . | / | / | / | / | / | /
c1ccc(CSc2nc3ncncc3[nH]2)cc1 | . | . | . | / | 48 | / | . | . | . | . | 19
CC(C)Oc1ccc(/C=N/NC(=O)c2ccc(N(Cc3ccccc3)S(C)(=O)=O)cc2)cc1 | . | . | . | . | . | . | / | / | / | / | /
Cc1cc(C)nc(N/N=C/c2ccccc2Cl)n1 | . | . | . | / | . | / | / | / | / | / | /
COC(=O)/C(=N/Nc1cccc(C)c1)N1CCCc2ccccc21 | . | . | . | . | . | . | / | / | / | / | /
O=C(COC(=O)CCc1nc2ccccc2c(=O)[nH]1)NCc1ccc(F)cc1 | . | . | . | / | 102 | / | . | . | . | . | .
COc1ccc(NC(=O)c2c(OC)cccc2OC)c(OC)c1 | . | . | . | . | 28 | . | . | . | . | . | 17
Fc1nc(F)c(F)c(NCCCNc2c(F)c(F)nc(F)c2F)c1F | . | . | . | / | 28 | . | . | . | 25 | 23 | 32
O=C(Cc1ccc(Cl)cc1)Nc1cccc(S(=O)(=O)Nc2ccccc2F)c1 | . | . | . | . | 38 | . | . | . | . | . | 20
COC(=O)CCSc1cc(NCCOC(C)=O)c([N+](=O)[O-])c2nonc12 | . | . | . | . | 43 | . | . | . | . | . | .
N#CCSc1nccc(-c2cc(Cl)sc2Cl)n1 | . | . | . | . | . | . | / | / | / | / | /
SMILES | NPY-Y1 PAM-ag | PGE2 EP2 inh | EP2 mod | NPY-Y2 antag | NPY2 pot ag | NPY-Y1 antag | NPY-Y2 confirm | NPY-Y1 counter | NPY-Y1 agonist 2 | CNGC inh | NPY-Y2 ag 2
Cn1c(N)c(C(=O)N/N=C/c2ccccc2)sc1=S | . | . | . | / | 40 | / | . | . | 23 | 33 | 17
COc1ccccc1NC(=O)CSc1nc2c(C)cc(C)cc2cc1C#N | / | . | . | / | / | / | / | / | / | / | /
CC(C)(C)OC(=O)CNC(=O)c1[nH]cnc1C(=O)N[C@@H](Cc1ccccc1)C(=O)OC(C)(C)C | / | . | . | / | / | / | / | / | / | / | /
O=C1C(Cl)=C(Nc2ccc(O)cc2)C(=O)c2ccccc21 | . | . | . | / | 36 | / | . | . | . | 29 | 33
CCCn1c(SCC(=O)Nc2cccc(C)c2)nc2c1c(=O)n(C)c(=O)n2C | / | . | . | / | / | / | / | / | / | / | /
CCN(CC)c1ccc(NC(=O)/C=C\c2ccccc2Cl)cc1 | . | . | . | . | 31 | . | . | . | 25 | 27 | 27
O=C(Nc1ccccc1Cl)c1c(F)c(F)c(F)c(F)c1F | . | . | / | . | 32 | . | . | . | . | . | 16
O=C(O)c1nccnc1C(=O)Nc1ccc(Oc2c(Cl)cccc2Cl)nc1 | . | . | . | / | 73 | / | . | . | . | . | .
CCN(CC)S(=O)(=O)c1ccc(/C=C/C(=O)OCC(=O)N(C(C)C)C(C)C)cc1 | . | . | . | / | 47 | . | . | . | . | . | .
NC(N)=Nc1nc(-c2ccc3c(c2)CC(=O)N3)cs1 | / | . | . | / | / | / | / | / | / | / | /
COc1ccc(-c2csc(NC(=O)c3ccccc3NS(=O)(=O)c3ccc(C)cc3)n2)cc1 | . | . | . | . | 65 | . | . | . | . | . | 25
CC(C)NC(=S)N=Nc1c(O)[nH]c2ccc([N+](=O)[O-])cc12 | . | . | . | / | 35 | . | . | . | 19 | . | 22
Cc1cc(C)c2sc(N(CCCN(C)C)C(=O)c3ccc(Br)s3)nc2c1 | . | . | . | / | 37 | . | 74 | 88 | 67 | 75 | 81
Cc1ccc2[nH]c(=O)c(CN(C(=O)Nc3ccccc3C)C3CC3)cc2c1 | / | . | . | / | / | / | / | / | / | / | /
O=C(Cn1c(-c2cscn2)nc2ccccc21)Nc1ccc2ccccc2c1 | . | . | . | . | 29 | . | . | . | 27 | 32 | 25
COc1ccc(Cl)cc1NS(=O)(=O)c1cc(Cl)ccc1OC | . | . | . | . | 33 | . | . | . | 29 | 26 | 32
CCn1c(SCC(=O)Nc2ccc(C)c(Cl)c2)nnc1-c1ccco1 | / | . | . | / | / | / | / | / | / | / | /
CC(C)N(C(=O)CSc1nn2c(=O)c(C(C)(C)C)nnc2s1)c1ccccc1 | . | . | . | . | . | . | / | / | / | / | /

From PubChem BioAssay
